MC4R antag cAMP – human MC4R antagonism in cAMP assay | P32245 | MC4R-expressing cells, MTII-stimulated cAMP, LANCE TR-FRET | inhibition, % at 6.5 µM | actives 0.48% (n = 360,000) | AID 540295;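 active = inhibition above its plate's cutoff, the mean of tested wells on that plate plus 3 SD, cut at about 29% in these data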;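 note: 0% = Melanotan II alone and 100% = Melanotan II plus saturating MCL0020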
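Assay system: human MC4R-expressing U2OS cells; reagent: Melanotan II stimulation of cells; dosing: 6.5 µM single dose; timing: compound 30 min, challenge 1 h, detection 1 h; signal: TR-FRET cAMP assay; replicates: one well per compound, no replicates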
HTR5A inv ag – HTR5A inverse agonism, opioid heterodimer counter-screen | P47898 | HTR5A cell line, luminescence | inhibition, % at 9.3 µM | actives 0.083% (n = 340,000); in the data active = inhibition mostly above about 23%, no sharp cut-off; inactive = mostly below about 18%;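 note: 0% = cells with DMSO and 100% = no-cell wells with DMSO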
Target sequence (P47898 whole entry, looked up): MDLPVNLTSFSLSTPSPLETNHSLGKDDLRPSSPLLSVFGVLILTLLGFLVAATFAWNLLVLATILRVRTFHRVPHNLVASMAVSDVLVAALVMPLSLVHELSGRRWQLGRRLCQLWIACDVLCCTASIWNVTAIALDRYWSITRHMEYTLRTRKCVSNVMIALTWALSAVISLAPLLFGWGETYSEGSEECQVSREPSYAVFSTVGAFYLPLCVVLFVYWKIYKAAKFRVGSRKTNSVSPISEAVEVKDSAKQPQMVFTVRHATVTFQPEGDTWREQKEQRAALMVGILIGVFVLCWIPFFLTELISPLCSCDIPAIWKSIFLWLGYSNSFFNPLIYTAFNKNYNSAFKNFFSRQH
MOR-DOR ag – OPRM1-OPRD1 heterodimerization agonism | activation, % at 9.3 µM | actives 0.3% (n = 340,000) | AID 504326 | cells, luminescence;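 note: 0% = vehicle-treated cells and 100% = reference agonist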
HTR5A ag ctr – counter-screen for OPRM1-OPRD1 agonists: human HTR5A agonism; P47898; HTR5A agonist assay, luminescence, cell-based; activation, % at 9.3 µM; actives 0.61% (n = 340,000); in the data active = activation mostly above about 9.5%, no sharp cut-off; inactive = mostly below about 7.6%;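 note: 0% = cells with vehicle only and 100% = reference agonist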
OPRM1-OPRD1 inv – inverse agonist of human OPRM1-OPRD1 heterodimerization | cell-based MOR-DOR heterodimer luminescence, inverse agonism | P35372+P41143 | inhibition, % at 9.3 µM | actives 0.21% (n = 340,000); in the data active = inhibition above about 22%, passing the limit was not always enough;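 note: 0% = cells with DMSO and 100% = wells without cells with DMSO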
MC4R barr agon – activates human MC4R beta-arrestin recruitment | U2OS MC4R beta-arrestin complementation, luminescence; percent of melanotan II response, DMSO zero | activation, % at 8.9 µM | actives 0.98% (n = 360,000) | AID 540308;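 active = activation above a per-plate cutoff, the mean activation of sample wells on that plate plus 3 SD, cut at about 8% in these data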
OPRM1-D1 ag cf – confirmation of human OPRM1-OPRD1 heterodimerization agonists. cells, MOR-DOR heterodimerization, luminescence complementation. actives 45% (n = 830). AID 504904. shares compounds with MOR-DOR ag. activation, % at 9.3 µM;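 note: 0% = vehicle-treated cells and 100% = reference agonist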
HTR5A ag counter – activates human HTR5A in OPRM1-OPRD1 agonist counter-screen. actives 8% (n = 830). activation, % at 9.3 µM. shares compounds with MOR-DOR ag. AID 504905. HTR5A agonist counterscreen, cell luminescence; in the data active = activation above about 17%;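 note: 0% = vehicle-treated cells and 100% = reference agonist response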
The depositor's hits bear a star; i = inactive; / = no result shown. The list is not random: actives were taken first. Their share in the collection is about 2.4%. Cut-off read from the data, not from the text of the source, unless noted: active = activation above about 18%; inactive = the rest.

SMILES | MC4R antag cAMP | HTR5A inv ag | MOR-DOR ag | HTR5A ag ctr | OPRM1-OPRD1 inv | MC4R barr agon | OPRM1-D1 ag cf | HTR5A ag counter
O=C(Nc1ccccn1)c1cc(-c2cccnc2)nc2ccc(Br)cc12 | 5 | -8 | 33* | 3 | -158 | 7 | 20* | 10
COc1ccc(C2NCCc3c2[nH]c2ccccc32)cc1COc1ccc(F)cc1 (stereo not drawn) | -3 | -7 | 20* | 12 | -101 | 24* | 24* | 13
COc1cccc(CNC(=O)CCS(=O)(=O)c2cccc3nsnc23)c1 | 3 | 17 | -1 | -7 | 7 | -2 | / | /
CCOc1cc(/C=N/NC(=O)c2ccncc2)ccc1OC(=O)c1ccc([N+](=O)[O-])cc1 | 5 | -24 | 45* | 9 | -252 | -1 | 13 | 4
CC1=CC(C)(C)N=C(Nc2nc(C)c3cc(C)cc(C)c3n2)N1 | 4 | 12 | 19* | 5 | -94 | 4 | 21* | 2
Cc1cc(C)c(NC(=O)Cn2nnc(C(=O)NCc3cccs3)c2N)c(C)c1 | 4 | -41 | 22* | 0 | -123 | 7 | 0 | -4
Cc1cc(/C=C2/C(=O)NN(c3ccccc3)C2=O)c(C)n1-c1cccc(O)c1 | 5 | -1 | 20* | 1 | -143 | 0 | -1 | -3
Cc1ccc(OCC(=O)Oc2c(C)cccc2C)cc1 | 14 | -9 | 9 | 3 | -42 | 4 | / | /
O=[N+]([O-])c1ccc(SNc2ccccc2)c([N+](=O)[O-])c1 | -1 | -15 | 20* | 4 | -102 | 3 | 13 | 6
COc1ccc(C(CNC(=O)CCOc2ccccc2)N(C)C)cc1 (stereo not drawn) | 0 | 7 | 32* | -4 | -160 | 0 | 361* | 3
Cc1ccc2cc(C(c3nnnn3Cc3ccccc3)N3CCc4ccccc43)c(=O)[nH]c2c1 (stereo not drawn) | 7 | -10 | 20* | -3 | -108 | -1 | 60* | -1
Cc1ccc(COn2c(-c3ccc(Cl)cc3Cl)nc3ncccc32)cc1 | 8 | -4 | 77* | 1 | -433 | 5 | 1 | 35*
OC[C@H]1O[C@@H](O[C@@H]2[C@@H](CO)O[C@@](O)(CO)[C@H]2O)[C@H](O)[C@@H](O)[C@H]1O | 6 | 12 | -2 | 2 | 13 | 0 | / | /
CC(C)Cn1nc(C(=O)NCc2ccccc2CN2CCCC2)c2ccccc2c1=O | 0 | -7 | 163* | 3 | i | -4 | 4 | 1
Cc1ccc(OCCSCc2nnc(NC(=O)Nc3cccc(Cl)c3)s2)cc1 | 7 | -17 | 19* | 5 | -100 | 5 | -2 | 0
O=C(NC(c1ccccc1)c1cnccn1)C1CCN(CCOc2ccc(Cl)cc2Cl)CC1 (stereo not drawn) | 0 | / | / | / | / | 1 | / | /
CC1(C)CC(=O)C(C=NCC2CCN(C(=O)Cc3ccccc3)CC2)=C(O)C1 | 15 | 15 | 0 | 1 | -1 | 3 | / | /
O=C(C[C@H]1C/C=C\C[C@H](NC(=O)OCC2c3ccccc3-c3ccccc32)C(=O)O[C@H](c2ccccc2)CNC1=O)N[C@H](CO)Cc1ccccc1 | 0 | -144 | 239* | 21* | i | 26* | 7 | 12
O=C(c1ccccc1)N(Nc1ccccc1)c1ccccc1 | 10 | 5 | -4 | -2 | 17 | 0 | / | /
O=C(c1sc2ccccc2c1Cl)N(Cc1ccccc1Cl)C1CCS(=O)(=O)C1 (stereo not drawn) | 16 | -12 | 52* | 4 | -275 | 0 | 18* | 4
COc1ccc(C(CNC(=O)c2cncc(Br)c2)N(C)C)cc1 (stereo not drawn) | -1 | 3 | 274* | -1 | i | -3 | 232* | -1
O=C(NNC(=O)c1ccc(S(=O)(=O)N2CCOCC2)cc1)c1ccccc1 | 7 | 0 | 1 | 0 | -11 | 0 | / | /
CN(CC(=O)Nc1ccccc1Cl)C(=O)COC(=O)c1nc(Cl)c(Cl)c(Cl)c1Cl | 20 | -4 | -3 | 2 | 15 | -6 | / | /
CCC1CCCCN1CCN1C(=O)C2C(C(=O)Nc3ccc(OC)cc3)C3C=CC2(O3)C1C(=O)NC1CCCCC1 (stereo not drawn) | -10 | -4 | 34* | 2 | -180 | 4 | 2 | -19
CCOc1ccc(S(=O)(=O)Nc2cccc(C(=O)NCC(c3ccccc3)N(C)C)c2)cc1 (stereo not drawn) | -4 | 2 | 58* | -5 | -313 | -1 | 52* | -3
SMILES | MC4R antag cAMP | HTR5A inv ag | MOR-DOR ag | HTR5A ag ctr | OPRM1-OPRD1 inv | MC4R barr agon | OPRM1-D1 ag cf | HTR5A ag counter
CCOC(=O)C1(CC2CCCCO2)CCN(Cc2nc3ccccc3[nH]2)CC1 (stereo not drawn) | 6 | 10 | 29* | -4 | -148 | -2 | 27* | 3
CCc1ccc(OCC(=O)Nc2ccc(S(=O)(=O)N3CCCC3)cc2)c(Br)c1 | 14 | -13 | 19* | -3 | -104 | 21* | 1 | -5
NS(=O)(=O)c1ccc(CCNC(=O)Nc2ccc(Cl)c(Cl)c2)cc1 | 1 | -17 | 2 | 3 | -11 | -1 | / | /
COc1cccc(C(=O)NCCS(=O)(=O)N2CCN(C(=O)c3ccco3)CC2)c1 | 3 | -8 | 2 | 3 | -13 | 1 | / | /
O=C(Nc1ccc(Cl)cc1)NN1CC(=O)N(c2cccc(C(F)(F)F)c2)CC1=O | 12 | 9 | -1 | 1 | 6 | 0 | / | /
Nc1nnc(CSCc2cccc(Br)c2)s1 | -9 | -3 | -3 | 0 | 14 | -1 | / | /
Cc1ccc(NC(=O)NCC(c2ccccc2)N(C)C)cc1 (stereo not drawn) | 7 | 8 | 353* | -2 | i | -1 | 23* | 17*
O=C(c1sc2ccccc2c1Cl)N(Cc1ccco1)C1CCS(=O)(=O)C1 (stereo not drawn) | 4 | -26 | 53* | 0 | -283 | -1 | 54* | 0
C=CCN1N=C(c2ccc(NC(=O)c3ccccc3)cc2)CSC1=O | -4 | 19 | 55* | 3 | -285 | 8 | 1 | -4
Cc1ccccc1CNC(=O)c1csc([C@H]2C[C@H](O)[C@@H](CO)O2)n1 | 12 | / | / | / | / | 0 | / | /
COc1cc(C(=O)N2CCN(C(=O)c3cc(-c4ccccc4)n[nH]3)CC2)cc(OC)c1OC | 4 | 3 | -3 | -1 | 14 | -3 | / | /
C=CCOc1cccc(/C=C2\C(=O)N(Cc3ccc(C)cc3)C(C)=C2C(=O)OC)c1 | 13 | 1 | 0 | 4 | -1 | -2 | / | /

Screening data deposited in PubChem BioAssay by The Scripps Research Institute Molecular Screening Center.
